IC50 and Activity data for ten compounds are collected here from ChEMBL document CHEMBL1148950, “Indole glucoalkaloids from Chimarrhis turbinata and their evaluation as antioxidant agents and acetylcholinesterase inhibitors” (J Nat Prod, 2004).

Calls of active or inactive are those of the source. The calls are words filed in the database; no cut-off is given here.

Test [1] relates to Radical scavenging activity. The test is described as follows: Antioxidant activity assessed as DPPH radical scavenging activity. The class given is functional. In outline: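 Radical scavenging against DPPH with rutin as the reference standard. The value is the concentration in µM needed to scavenge 50% of DPPH free radicals.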
For test [2], the target named is Acetylcholinesterase (Homo sapiens) (UniProt P22303). The test is described as follows: Inhibition of acetylcholinesterase at 1.0 uM by TLC screening assay.
The target of the next test is T1, Acetylcholinesterase (Rattus norvegicus, UniProt P37136).
T1 sequence (P37136 whole entry): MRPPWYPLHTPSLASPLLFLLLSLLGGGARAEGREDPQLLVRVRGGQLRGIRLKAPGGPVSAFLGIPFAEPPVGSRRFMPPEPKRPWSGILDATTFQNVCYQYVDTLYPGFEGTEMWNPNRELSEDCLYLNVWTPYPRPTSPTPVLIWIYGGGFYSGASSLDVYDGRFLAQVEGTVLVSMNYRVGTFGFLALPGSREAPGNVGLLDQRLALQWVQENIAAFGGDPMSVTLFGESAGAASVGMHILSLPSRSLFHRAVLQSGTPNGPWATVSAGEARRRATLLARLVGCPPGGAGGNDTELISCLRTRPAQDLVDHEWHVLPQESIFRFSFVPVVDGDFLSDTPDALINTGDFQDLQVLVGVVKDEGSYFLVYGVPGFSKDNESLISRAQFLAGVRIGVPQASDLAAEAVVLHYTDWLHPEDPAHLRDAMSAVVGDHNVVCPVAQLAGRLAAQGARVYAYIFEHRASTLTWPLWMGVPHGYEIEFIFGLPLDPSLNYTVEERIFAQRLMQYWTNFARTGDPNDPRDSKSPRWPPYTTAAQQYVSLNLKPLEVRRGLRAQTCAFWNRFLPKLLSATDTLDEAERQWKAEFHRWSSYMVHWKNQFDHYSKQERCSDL
Nature of the test: Inhibition of rat brain acetylcholinesterase by colorimetric method.

Test [3] concerns the target Acetylcholinesterase (Homo sapiens) (UniProt P22303). Nature of the test: Inhibition of acetylcholinesterase at 0.1 uM by TLC screening assay. In outline:
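TLC bioautography on silica gel. Samples in MeOH or MeOH-CH2Cl2 at 0.1 and 1.0 mM were spotted (2 µL), with physostigmine and galanthamine references at 0.1 and 0.01 µM. The plate was sprayed to saturation with 1:1 1 mM DTNB/[…] iodide in buffer, dried 5 min, then sprayed with 3 U/mL AChE. White spots on a yellow background were scored as inhibition.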

Acetylcholinesterase (Homo sapiens), sequence (P22303 whole entry): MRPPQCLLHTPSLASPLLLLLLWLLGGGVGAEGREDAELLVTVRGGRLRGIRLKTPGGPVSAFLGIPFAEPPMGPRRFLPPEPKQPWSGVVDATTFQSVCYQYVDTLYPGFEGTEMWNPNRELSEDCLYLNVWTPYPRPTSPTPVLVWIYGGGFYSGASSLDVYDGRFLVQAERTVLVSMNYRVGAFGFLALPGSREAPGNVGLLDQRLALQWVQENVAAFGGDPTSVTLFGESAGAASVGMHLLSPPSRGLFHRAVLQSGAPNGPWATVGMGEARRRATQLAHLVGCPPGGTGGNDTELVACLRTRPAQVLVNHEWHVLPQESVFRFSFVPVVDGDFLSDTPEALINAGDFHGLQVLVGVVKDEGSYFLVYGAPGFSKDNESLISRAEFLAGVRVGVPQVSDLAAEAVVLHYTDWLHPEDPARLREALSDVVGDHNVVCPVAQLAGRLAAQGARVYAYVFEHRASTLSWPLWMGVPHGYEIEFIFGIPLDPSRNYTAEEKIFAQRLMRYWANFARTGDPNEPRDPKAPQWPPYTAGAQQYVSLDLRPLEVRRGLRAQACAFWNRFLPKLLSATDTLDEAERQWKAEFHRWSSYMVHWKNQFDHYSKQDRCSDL

With `C=CC1C(C[C@@H]2NCCc3c2[nH]c2ccccc32)C(C(=O)O)=CO[C@H]1O[C@@H]1O[C@H](CO)[C@@H](O)[C@H](O)[C@H]1O` (stereo partly drawn) [STRICTOSIDINIC ACID], the IC50 in test [1] turned out to be 49.7 µM. On the same count and under the same terms, next, `Cc1nc(C(=O)O)cc2c1[nH]c1ccccc12` [HARMAN-3-CARBOXYLIC ACID]: 45.5 µM; `C=CC1C(C[C@@H]2NC(C(=O)O)Cc3c2[nH]c2ccccc32)C(C(=O)OC)=CO[C@H]1O[C@@H]1O[C@H](CO)[C@@H](O)[C@H](O)[C@H]1O` (stereo partly drawn): 47.1 µM; `C=CC1C(CC2=NCCc3c2[nH]c2ccccc32)C(C(=O)O)=CO[C@H]1O[C@@H]1O[C@H](CO)[C@@H](O)[C@H](O)[C@H]1O` (stereo partly drawn): 52.3 µM. Still for that read-out and setting: next, `C=C[C@H]1[C@H](O[C@@H]2O[C@H](CO)[C@@H](O)[C@H](O)[C@H]2O)OC=C(C(=O)OC)[C@H]1C[C@@H]1NCCc2c1[nH]c1ccccc21` [STRICTOSIDINE]: 56 µM.

For `C=CC1C(Cc2nc(C(=O)O)cc3c2[nH]c2ccc(O)cc23)C(C(=O)OC)=CO[C@H]1O[C@@H]1O[C@H](CO)[C@@H](O)[C@H](O)[C@H]1O` (stereo partly drawn) [CORDIFOLINE], the IC50 in test [1] was found to be 18.3 µM.

As for `C[C@@H]1O[C@@H](OC[C@H]2O[C@@H](Oc3c(-c4ccc(O)c(O)c4)oc4cc(O)cc(O)c4c3=O)[C@H](O)[C@@H](O)[C@@H]2O)[C@H](O)[C@H](O)[C@H]1O` [RUTIN], in test [1], the IC50 was determined as 12.3 µM. Still for that read-out and setting: next, `C=CC1C(CC2=NCCc3c2[nH]c2ccccc32)C(C(=O)OC)=CO[C@H]1O[C@@H]1O[C@H](CO)[C@@H](O)[C@H](O)[C@H]1O` (stereo partly drawn): 55.1 µM. With `C=C[C@H]1[C@H](O[C@H]2O[C@H](CO)[C@@H](O)[C@H](O)[C@H]2O)OC=C(C(=O)OC)[C@H]1Cc1nc(C(=O)O)cc2c1[nH]c1ccccc12` [DESOXYCORDIFOLINE], in test [2], the result was Active. The IC50 in test [1] was 49.9 µM. As for `C=C[C@H]1[C@@H](/C(=C/O)C(=O)OC)C[C@H]2c3[nH]c4ccccc4c3CCN2[C@H]1O[C@H]1O[C@@H](CO)[C@H](O)[C@@H](O)[C@@H]1O` [TURBINATINE], the figures for the IC50 (in test [1]; on Acetylcholinesterase) were 50.9 µM and 1.86 µM, respectively. In addition, the outcome in test [3] was Active.
